Data taken from publication PMC12394810 (RSC Advances, 2025).
Entries after “also recorded” stand apart in the source; their conditions may differ.

Assays:
[1] = system: HepG2 (Human hematoma cell line); assay: MTT cytotoxicity assay, HEPG2; format: cell-based; conditions: HepG2, 48 h, read-out: IC50 HEPG2
In short: (§1)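 ATCC cells grown in DMEM with 10% FBS, 2 mM L-glutamine and 100 μg/mL penicillin–streptomycin at 37 °C, 5% CO2. Medium refreshed, 10 μL of 12 mM MTT stock added, then 4 h in the dark at 37 °C. Formazan dissolved in DMSO and read at 570 nm against media-only blanks. Three independent experiments; IC50 by linear regression.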

[2] = system: DU145 (human prostate cell line); assay: MTT cytotoxicity assay, DU145; format: cell-based; conditions: DU-145, 48 h, read-out: IC50 DU145
In short: as §1

[3] = system: HEK-293 (human embryonic kidney cell line); assay: MTT cytotoxicity assay, HEK-293; format: cell-based; conditions: HEK293, 48 h, read-out: IC50 HEK-293
[4] = system: Staphylococcus aureus MTCC 96; assay: Agar well diffusion, antibacterial; format: cell-based; conditions: 1 mg/mL, 18 hrs
In short: (§2)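 Agar well diffusion per CLSI (2012). Bacteria grown on Mueller–Hinton agar and kept in Mueller–Hinton broth at 37 °C for 24 h. Inoculum spread evenly over the agar, 6–8 mm wells punched, and each well loaded with 20–100 μL test compound. Plates incubated at 37 °C and zones of inhibition measured in mm.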

[5] = system: Klebsiella pneumoniae MTCC 109; assay: Agar well diffusion, antibacterial; format: cell-based; conditions: 1 mg/mL, 18 hrs
In short: as §2

[6] = system: Escherichia coli MTCC 730; assay: Agar well diffusion, antibacterial; format: cell-based; conditions: 1 mg/mL, 18 hrs
In short: as §2

[7] = system: Candida albicans MTCC 227; assay: Agar well diffusion, antifungal; format: cell-based; conditions: for zone of inhibition at 1000 µg/mL: Candida albicans, MTCC227, 18 h, read-out: Zone of inhibition Candida albicans
In short: (§3)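 Fungal strains kept like the bacteria (Mueller–Hinton media) but at 30 °C. Agar well diffusion per CLSI (2012): inoculum spread over the agar, 6–8 mm wells punched, and 20–100 μL test compound added per well. Plates incubated at 30 °C and zone of inhibition diameter read in mm.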

[8] = system: Bacillus subtilis MTCC 121; assay: Agar well diffusion, antibacterial; format: cell-based; conditions: 1 mg/mL, 18 hrs
In short: as §2

[9] = system: SKBR-3 (human breast cancer cell line); assay: MTT cytotoxicity assay, SKBR-3; format: cell-based; conditions: SK-BR-3, 48 h, read-out: IC50 SKBR-3
In short: as §1

[10] = system: erythrocytes (heparinized human blood); assay: Erythrocyte osmotic fragility; format: cell-based; conditions: 1 μL of 10 mg mL^−1 stock, 37 °C, 30 min
[11] = system: Candida tropicalis MTCC 230; assay: Agar well diffusion, antifungal; format: cell-based; conditions: 1 mg/mL, 18 hrs
In short: as §3

Swiss albino mice = assay: In vivo acute oral toxicity of compound 5n; conditions: for ALKP / Albumin / Bilirubin / Body weight / Cholesterol / Creatinine / Haemoglobin / RBC / SGOT / SGPT / Serum protein / Triglycerides / WBC: n = 6
In short: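 30 Swiss albino mice (15 male, 15 female; 22–25 g), 7-day acclimatization, 22 ± 5 °C, 12 h light/dark, standard feed and water ad libitum. Five groups of 3 male + 3 female. Single oral dose of test compound at 5, 50, 300 or 1000 mg kg−1, suspended in gum acacia and 0.7% CMC; controls received vehicle. Clinical observation, body weight, haematology, serum biochemistry, organ weights; mean ± SE, n = 6, compared with control.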

[12] = single acute oral dose 5, 50, 300, 1000 mg kg^−1
[13] = single oral dose 5 mg kg^−1, mean ± SE
[14] = single oral dose 50 mg kg^−1, mean ± SE
[15] = single oral dose 300 mg kg^−1, mean ± SE
[16] = single oral dose 1000 mg kg^−1, mean ± SE

## O=C/C=C/c1ccccc1 [Compound 1, (E)-3-phenylprop-2-enal, reference compound]
[1]
  IC50: 21.8 ± 1 µM
[2]
  IC50: 22.4 ± 1.6 µM
[3]
  IC50: 20.6 ± 1 µM
[4]
  Zone of inhibition Staphylococcus aureus: 7–8 mm
[5]
  Zone of inhibition Klebsiella pneumoniae: 7–8 mm
[6]
  Zone of inhibition Escherichia coli: 7–8 mm
[7]
  zone of inhibition at 1000 µg/mL: 11 mm
[8]
  Zone of inhibition Bacillus subtilis: 7–8 mm
[9]
  IC50: 13.9 ± 1.6 µM

## O=C(/C=C/C=C/c1ccccc1)c1ccccc1O [Compound 3, (2E,4E)-1-(2-hydroxyphenyl)-5-phenylpenta-2,4-dien-1-one]
[1]
  IC50: 40.1 ± 2 µM
[2]
  IC50: 83.5 ± 7.3 µM
[3]
  IC50: 67.4 ± 9.1 µM
[9]
  IC50: 20.8 ± 4.1 µM

## O=C(/C=C/C=C/c1ccccc1)c1ccccc1OCc1cccc(Cl)c1 [Compound 5a, (2E,4E)-1-(2-((3-Chlorobenzyl)oxy)phenyl)-5-phenylpenta-2,4-dien-1-one]
[1]
  IC50: 40.3 ± 2.9 µM
[2]
  IC50: 45.2 ± 2.1 µM
[3]
  IC50: 30.1 ± 8.3 µM
[9]
  IC50: 20.8 ± 1.7 µM

## O=C(/C=C/C=C/c1ccccc1)c1ccccc1OCc1ccc(Cl)c(Cl)c1 [Compound 5b, (2E,4E)-1-(2-((3,4-dichlorobenzyl)oxy)phenyl)-5-phenylpenta-2,4-dien-1-one]
[1]
  IC50: 9.19 ± 0.6 µM
[2]
  IC50: 17.9 ± 3.4 µM
[3]
  IC50: 20.4 ± 1.6 µM
[10]
  MEF50 (Mean Erythrocyte Fragility; concentration of PBS at which 50% of erythrocytes undergo hemolysis): 0.538
[9]
  IC50: 22.4 ± 2.4 µM

## O=C(/C=C/C=C/c1ccccc1)c1ccccc1OCc1ccc(Cl)cc1 [Compound 5c, (2E,4E)-1-(2-((4-Chlorobenzyl)oxy)phenyl)-5-phenylpenta-2,4-dien-1-one]
[1]
  IC50: 40.17 ± 0.2 µM
[2]
  IC50: 47.1 ± 4.5 µM
[3]
  IC50: 22.3 ± 1.2 µM
[9]
  IC50: 30.7 ± 2 µM

## O=C(/C=C/C=C/c1ccccc1)c1ccccc1OCc1ccccc1Cl [Compound 5d, (2E,4E)-1-(2-((2-Chlorobenzyl)oxy)phenyl)-5-phenylpenta-2,4-dien-1-one]
[1]
  IC50: 41.4 ± 3.9 µM
[2]
  IC50: 46.1 ± 1.1 µM
[3]
  IC50: 203 ± 5.3 µM
[9]
  IC50: 75.9 ± 4.8 µM

## O=C(/C=C/C=C/c1ccccc1)c1ccccc1OCc1ccc(F)cc1 [Compound 5e, (2E,4E)-1-(2-((4-Fluorobenzyl)oxy)phenyl)-5-phenylpenta-2,4-dien-1-one]
[1]
  IC50: 282 ± 5.7 µM
[2]
  IC50: 278.6 ± 1.7 µM
[3]
  IC50: 49.8 ± 2.8 µM
[9]
  IC50: 56.1 ± 1.8 µM

## O=C(/C=C/C=C/c1ccccc1)c1ccccc1OCc1ccc(Br)cc1 [Compound 5g, (2E,4E)-1-(2-((4-Bromobenzyl)oxy)phenyl)-5-phenylpenta-2,4-dien-1-one]
[1]
  IC50: 25.8 ± 1.6 µM
[2]
  IC50: 16.9 ± 2.3 µM
[3]
  IC50: 27.6 ± 4.2 µM
[9]
  IC50: 15.7 ± 2.8 µM

## O=C(/C=C/C=C/c1ccccc1)c1ccccc1OCc1ccccc1Br [Compound 5h, (2E,4E)-1-(2-((2-Bromobenzyl)oxy)phenyl)-5-phenylpenta-2,4-dien-1-one]
[1]
  IC50: 45 ± 3.3 µM
[2]
  IC50: 28.6 ± 2.2 µM
[3]
  IC50: 23.4 ± 4.7 µM
[9]
  IC50: 244 ± 4.7 µM

## N#Cc1ccccc1COc1ccccc1C(=O)/C=C/C=C/c1ccccc1 [Compound 5i, 2-((2-((2E,4E)-5-Phenylpenta-2,4-dienoyl)phenoxy)methyl) benzonitrile]
[1]
  IC50: 42 ± 2.1 µM
[2]
  IC50: 68.4 ± 2.8 µM
[3]
  IC50: 48.2 ± 5 µM
[9]
  IC50: 75.3 ± 2.1 µM

## Cc1ccc(COc2ccccc2C(=O)/C=C/C=C/c2ccccc2)cc1 [Compound 5j, (2E,4E)-1-(2-((4-Methylbenzyl)oxy)phenyl)-5-phenylpenta-2,4-dien-1-one]
[1]
  IC50: 25.7 ± 1.5 µM
[2]
  IC50: 21.3 ± 5.6 µM
[3]
  IC50: 23.6 ± 1.4 µM
[9]
  IC50: 7.87 ± 2.1 µM

## O=C(/C=C/C=C/c1ccccc1)c1ccccc1OCc1ccccc1 [Compound 5k, (2E,4E)-1-(2-(Benzyloxy)phenyl)-5-phenylpenta-2,4-dien-1-one]
[1]
  IC50: 46.6 ± 1.4 µM
[2]
  IC50: 55.6 ± 3.7 µM
[3]
  IC50: 109.4 ± 0.7 µM
[9]
  IC50: 80.3 ± 8.7 µM

## CCCCCCOc1ccccc1C(=O)/C=C/C=C/c1ccccc1 [Compound 5l, (2E,4E)-1-(2-(Hexyloxy)phenyl)-5-phenylpenta-2,4-dien-1-one]
[1]
  IC50: 46.7 ± 2.2 µM
[11]
  Zone of inhibition Candida tropicalis: showed activity
[2]
  IC50: 29 ± 2.1 µM
[3]
  IC50: 98 ± 10.1 µM
[7]; 1 mg/mL, 18 hrs
  Zone of inhibition Candida albicans: showed activity
[7]
  zone of inhibition at 1000 µg/mL: 8 mm
[9]
  IC50: 23.5 ± 4.1 µM

## CCCCCOc1ccccc1C(=O)/C=C/C=C/c1ccccc1 [Compound 5m, (2E,4E)-1-(2-(Pentyloxy)phenyl)-5-phenylpenta-2,4-dien-1-one]
[1]
  IC50: 33.2 ± 0.7 µM
[2]
  IC50: 126.8 ± 0.2 µM
[3]
  IC50: 104 ± 7.3 µM
[9]
  IC50: 125 ± 6 µM

## O=C(/C=C/C=C/c1ccccc1)c1ccccc1OCCBr [Compound 5n, (2E,4E)-1-(2-(2-Bromoethoxy)phenyl)-5-phenylpenta-2,4-dien-1-one]
[1]
  IC50: 9.38 ± 1.6 µM
[2]
  IC50: 8.72 ± 1.8 µM
[3]
  IC50: 18.5 ± 1.1 µM
[10]
  MEF50 (Mean Erythrocyte Fragility; concentration of PBS at which 50% of erythrocytes undergo hemolysis): 0.457
Swiss albino mice; oral
  Dose well tolerated / safe as a single acute oral dose: up to 1000 mg kg^−1
Swiss albino mice; [12]
  Gross pathology, absolute and relative organ weights: no significant abnormalities in absolute or relative organ weights
  Morbidity, mortality, abnormal clinical signs: no morbidity, mortality, or abnormal clinical signs; also recorded: no morbidity, mortality
Swiss albino mice; [13]
  ALKP: 170.67 ± 13.43 U L^−1
  Albumin: 2.55 ± 0.19 g/dL
  Bilirubin: 0.50 ± 0.00 mg/dL
  Body weight: 31.33 ± 1.54 g
  Cholesterol: 113.94 ± 4.49 mg/dL
  Creatinine: 0.92 ± 0.08 mg/dL
  Haemoglobin: 12.74 ± 0.51 g/dL
  RBC: 8.20 ± 0.60 million per mm^3
  SGOT: 20.84 ± 0.88 U L^−1
  SGPT: 16.76 ± 0.67 U L^−1
  Serum protein: 5.85 ± 0.13 mg/mL
  Triglycerides: 111.43 ± 4.39 mg/dL
  WBC: 9.48 ± 0.68 1000*/mm^3
Swiss albino mice; [14]
  ALKP: 164.25 ± 13.54 U L^−1
  Albumin: 2.58 ± 0.07 g/dL
  Bilirubin: 0.51 ± 0.00 mg/dL
  Body weight: 28.33 ± 0.72 g
  Cholesterol: 110.16 ± 3.57 mg/dL
  Creatinine: 0.86 ± 0.06 mg/dL
  Haemoglobin: 12.68 ± 0.67 g/dL
  RBC: 7.77 ± 0.66 million per mm^3
  SGOT: 20.60 ± 1.71 U L^−1
  SGPT: 18.63 ± 0.59 U L^−1
  Serum protein: 5.76 ± 0.16 mg/mL
  Triglycerides: 111.02 ± 5.61 mg/dL
  WBC: 9.54 ± 0.79 1000*/mm^3
Swiss albino mice; [15]
  ALKP: 173.23 ± 14.47 U L^−1
  Albumin: 2.55 ± 0.19 g/dL
  Bilirubin: 0.49 ± 0.02 mg/dL
  Body weight: 31.82 ± 0.96 g
  Cholesterol: 111.51 ± 3.48 mg/dL
  Creatinine: 0.90 ± 0.13 mg/dL
  Haemoglobin: 12.68 ± 0.71 g/dL
  RBC: 7.34 ± 0.38 million per mm^3
  SGOT: 19.39 ± 1.51 U L^−1
  SGPT: 18.03 ± 0.64 U L^−1
  Serum protein: 5.86 ± 0.18 mg/mL
  Triglycerides: 110.41 ± 3.90 mg/dL
  WBC: 10.13 ± 0.50 1000*/mm^3
Swiss albino mice; [16]
  ALKP: 170.75 ± 6.26 U L^−1
  Albumin: 2.70 ± 0.09 g/dL
  Bilirubin: 0.47 ± 0.04 mg/dL
  Body weight: 27.92 ± 1.30 g
  Cholesterol: 107.82 ± 3.48 mg/dL
  Creatinine: 0.97 ± 0.09 mg/dL
  Haemoglobin: 12.42 ± 0.55 g/dL
  RBC: 7.54 ± 0.62 million per mm^3
  SGOT: 19.73 ± 1.43 U L^−1
  SGPT: 17.55 ± 1.23 U L^−1
  Serum protein: 5.93 ± 0.13 mg/mL
  Triglycerides: 108.74 ± 2.77 mg/dL
[9]
  IC50: 7.69 ± 2.8 µM

## COc1cccc2c1C(=O)c1c(O)c3c(c(O)c1C2=O)C[C@@](O)(C(=O)CO)C[C@@H]3O[C@H]1C[C@H](N)[C@H](O)[C@H](C)O1 [Doxorubicin, reference compound]
[1]
  IC50: 2.5 ± 1.42 µM
[2]
  IC50: 0.45 ± 0.52 µM
[9]
  IC50: 0.7 ± 0.56 µM

## O=c1c(O)c(-c2ccc(O)c(O)c2)oc2cc(O)cc(O)c12 [Quercetin, reference compound]
[10]
  MEF50 (Mean Erythrocyte Fragility; concentration of PBS at which 50% of erythrocytes undergo hemolysis): 0.431
